Consider 22 compounds from ChEMBL document CHEMBL3813595, “Discovery of novel 5,6,7,8-tetrahydro[1,2,4]triazolo[4,3-a]pyridine derivatives as γ-secretase modulators (Part 2)” (Bioorg Med Chem, 2016).

Structures are written as SMILES.

Data set [1] can be described thus: Lipophilicity, logD of compound at pH 7.4 by retention time-based reverse phase chromatographic analysis. The class given is physicochemical. The following applies: buffer.
The subject of data set [2] is Plasma. The data set is described as follows: Drug uptake in APP-transgenic Tg2576 mouse plasma at 3 to 6 mg/kg, po administered as multiple dose by LC/MS/MS analysis. The class given is ADME, organism-based. The following applies: in vivo.
Data set [3] in a line: Drug uptake in C57BL/6J mouse plasma at 6 mg/kg, po after 3 hrs by LC/MS/MS analysis. The class given is ADME, organism-based. In outline: (§1)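 Male C57BL/6J mice, 9 weeks old, fed, n = 3, given a single oral dose of 6 mg/kg in 0.5% methylcellulose. Plasma and cortex collected at 3 h. Cortex homogenized in saline. Samples deproteinized with MeCN containing an internal standard, then diluted in ammonium formate/acetonitrile with 0.2% formic acid for analysis.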

Data set [4] can be described thus: Drug uptake in C57BL/6J mouse cortex at 6 mg/kg, po after 3 hrs by LC/MS/MS analysis. The class given is ADME, organism-based. As to conditions: read-out: Drug uptake; call rule not given here. In short, it runs like this: as §1
In data set [5] the test system is Cortex. In words: Drug uptake in APP-transgenic Tg2576 mouse cortex at 3 to 6 mg/kg, po administered as multiple dose by LC/MS/MS analysis. The class given is ADME, organism-based. The following applies: in vivo.
Data set [6] concerns Cortex. The data set is described as follows: Drug uptake in APP-transgenic Tg2576 mouse cortex at 3 to 6 mg/kg, po administered as single dose after 18 hrs by LC/MS/MS analysis. It counts as ADME, organism-based. The following applies: in vivo, BLD = below limit of detection.

As for `COc1cc(-c2nnc3n2CCCC32COc3ccccc3N(CC(F)(F)F)C2=O)ccc1-c1cnc(C)o1` (configuration not stated), the chromatographic logD – broadly, a lipophilicity value derived from retention on a column – in data set [1] was found to be 2.5. Still for that read-out and setting: under `COc1cc(-c2nnc3n2CCCC3(Oc2cc(F)c(F)c(F)c2)C(C)(C)O)ccc1-c1cnc(C)o1` (configuration not stated) stands 3.2. Same read-out and setting: under `COc1cc(-c2nnc3n2CCCC32OCc3c(cccc3C(F)(F)F)N(CC(F)(F)F)C2=O)ccc1-c1cnc(C)o1` (configuration not stated) stands 2.9.

In turn, `COc1cc(-c2nnc3n2CCCC32Cc3ccccc3N(CC(F)(F)F)C2=O)ccc1-c1cnc(C)o1` (configuration not stated) gave a chromatographic logD in data set [1] of 2.4. Same read-out and setting: under `COc1cc(-c2nnc3n2CCCC3(Oc2ccc(F)c(F)c2)C(C)(C)O)ccc1-c1cnc(C)o1` (configuration not stated) stands 2.8; under `COc1cc(-c2nnc3n2CCCC3(Cc2ccc(F)c(F)c2)C(N)=O)ccc1-c1cnc(C)o1` (configuration not stated), 2.3. Regarding `COc1cc(-c2nnc3n2CCCC32OCc3c(Cl)cccc3N(CC(F)(F)F)C2=O)ccc1-c1cnc(C)o1` (configuration not stated), in data set [1], the chromatographic logD was determined as 2.8. `COc1cc(-c2nnc3n2CCCC3(CO)Cc2ccc(F)c(F)c2)ccc1-c1cnc(C)o1` (configuration not stated): the chromatographic logD in data set [1] stood at 2.5. The same measure, in the same setting: as for `COc1cc(-c2nnc3n2CCCC3(CNC(C)=O)c2ccc(Cl)c(Cl)c2)ccc1-c1cnc(C)o1` (configuration not stated), the figure is 3.2; as for `COc1cc(-c2nnc3n2CCCC3(CN)c2ccc(Cl)c(Cl)c2)ccc1-c1cnc(C)o1` (configuration not stated), 3.1.

In data set [1], `COc1cc(-c2nnc3n2CCCC32OCc3ccccc3N(CC(F)(F)F)C2=O)ccc1-c1cnc(C)o1` (configuration not stated) displayed a chromatographic logD of 2.2. Turning to `COc1cc(-c2nnc3n2CCCC32C(=O)N(CC(F)(F)F)c3ccccc32)ccc1-c1cnc(C)o1` (configuration not stated), the chromatographic logD in data set [1] was determined as 2.2.

Turning to `COc1cc(-c2nnc3n2CCCC3(c2ccc(Cl)c(Cl)c2)C(C)(C)O)ccc1-c1cnc(C)o1` (configuration not stated), the chromatographic logD in data set [1] stood at 3.7.

As to `COc1cc(-c2nnc3n2CCC[C@]3(Oc2cc(F)c(F)c(F)c2)C(C)(C)O)ccc1-c1cnc(C)o1`, the Drug uptake result in data set [2] is “Not Active”; in data set [5], “Not Active”; in data set [6], “BLD”. The concentration at 3 h was 3310 ng/mL in data set [3] and 677 ng/g in data set [4]. This compound returned a chromatographic logD in data set [1] of 3.2. In data set [1], `COc1cc(-c2nnc3n2CCC[C@@]3(Oc2cc(F)c(F)c(F)c2)C(C)(C)O)ccc1-c1cnc(C)o1` registered a chromatographic logD of 3.2. On the same count and under the same terms, under `COc1cc(-c2nnc3n2CCCC3(Cc2ccc(F)c(F)c2)C(C)=O)ccc1-c1cnc(C)o1` (configuration not stated) stands 2.6.

In data set [1], `COc1cc(-c2nnc3n2CCCC3(OC)c2ccc(Cl)c(Cl)c2)ccc1-c1cnc(C)o1` (configuration not stated) came in with a chromatographic logD of 3.7. Same read-out and setting: as for `COc1cc(-c2nnc3n2CCCC3(c2ccc(F)c(F)c2)C(C)(C)O)ccc1-c1cnc(C)o1` (configuration not stated), the figure is 2.9. The compound `COc1cc(-c2nnc3n2CCCC3(O)c2ccc(Cl)c(Cl)c2)ccc1-c1cnc(C)o1` (configuration not stated) had a chromatographic logD in data set [1] of 2.9. Take `COc1cc(-c2nnc3n2CCCC3(Cc2ccc(F)c(F)c2)C(C)(C)O)ccc1-c1cnc(C)o1` (configuration not stated): the chromatographic logD in data set [1] was determined as 3. Same read-out and setting: as for `COc1cc(-c2nnc3n2CCCC3(Cc2ccc(F)c(F)c2)C(=O)N(C)CC(F)(F)F)ccc1-c1cnc(C)o1` (configuration not stated), the figure is 2.9; as for `COc1cc(-c2nnc3n2CCCC3(Cc2ccc(F)c(F)c2)C(=O)NCC(F)(F)F)ccc1-c1cnc(C)o1` (configuration not stated), 3.
